Laboratory results taken from ChEMBL document CHEMBL4513216, “Probing the Open Global Health Chemical Diversity Library for Multistage-Active Starting Points for Next-Generation Antimalarials” (ACS Infect Dis, 2020).

Test: Toxicity liver stage against HepG2, at 10uM
Format: cell-based
Design: test concentration 10 uM, cell line HepG2-A16-CD81EGFP
Conditions: human, HepG2-A16-CD81EGFP cells; read-out: INHIBITION
How it was run: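 Uninfected HepG2-A16-CD81EGFP cells, 3 × 10^3 per well, 1536-well, plated on prespotted compound at 10 μM final, parasite-free screening media added to match infected plates; puromycin 10 μM positive, DMSO 0.5% negative; run in parallel with 48 h PbLuc assay at 37 °C, 5% CO2; viability by CellTiter-Glo luminescence, normalized to controls.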

Structure (SMILES)	cytotoxicity at 10 µM [%]
COc1cc(-c2nc(N)n[nH]2)cc(OC)c1OC	-10.2
COCCOc1ccnc(-c2noc([C@@H]3CCCN3C(C)C)n2)c1	-12.7
Cc1ccc(S(=O)(=O)NC[C@H]2OC[C@@H](NCc3ccccc3)[C@@H]2O)cc1	-1.73
COc1ccc(CN2CC[C@@]3(C2)[C@H](O)CN(C)S3(=O)=O)cc1F	-7.86
Cc1cc(NC(=O)C(C#N)Cc2cnn(C)c2C)no1 (stereo not given)	4.58
CC(=O)c1sc2nc3c(c(C(F)(F)F)c2c1N)CN(C(C)=O)CC3	-26
CCOCCNS(=O)(=O)c1ccc2c3c1CCCN3C(=O)CO2	7.9
CCCN(CCC)c1ncc(S(=O)(=O)c2ccc(C)cc2)c(N)n1	3.19
COCCCN1CC2(CCCCN2C(=O)c2ccsc2)CC1=O (stereo not given)	5.03
CN(C)CC1(O)CCN(C(=O)Cc2ccc3c(c2)CCCC3)C1 (stereo not given)	-7.75
Cc1cc(C(=O)N2CCCC(c3cc(=O)nc4n3CCC4)C2)on1 (stereo not given)	-1.28
Cc1cc(NC2CC3(CCN(Cc4cscn4)C3)C2)ncn1 (stereo not given)	-2.13
CCn1ncc(CN2CCC(c3ncc(Cl)cc3S(C)(=O)=O)CC2)c1C	3.5
Cc1cncc(C2CCN(Cc3ccsc3)CC2)n1	4.86
Cc1cc(C)n(CCNC(=O)c2cc(C3CC3)n[nH]2)n1	7.39
CS(=O)(=O)c1cn[nH]c1C1CCCN(C(=O)CN2CCOCC2)C1 (stereo not given)	-22.8
CC(=O)N1CCCC(c2ccc(N3CCN(C)CC3)cn2)C1 (stereo not given)	-28.9
OCCN1CCCC(c2nccnc2Oc2ccc(F)cc2)C1 (stereo not given)	25.6
CCCn1ccnc1CN1CCN(C2CCOCC2)CC(C(N)=O)C1 (stereo not given)	-24.4
Cc1nc(Nc2ccccn2)cc(C2CCCN2C2CCOCC2)n1 (stereo not given)	-18.1
CN1CCCC[C@@H]2[C@H]1[C@@H](c1ccccc1)CCN2C(=O)c1ccccn1	-14.7
Cn1nc(C2CCCN(Cc3ccc(F)cc3F)C2)c2nccnc21 (stereo not given)	-8.46

Structure (SMILES)	cytotoxicity at 10 µM [%]
Cc1nccn1CC1CCCN(C(=O)c2cnn(C)c2)C1 (stereo not given)	-6.44
O=C(c1ccncc1)N1Cc2ccccc2OC2(CCOCC2)C1	-1.03
N#CCCSc1nnc(Cc2ccccc2F)o1	-11.7
CC(C)(C)c1ncc(C(=O)NCc2ccccc2CN2CCCC2)s1	-8.98
Cc1nnc2n1CCN(C(=O)C1CCC(n3cccc3)CC1)C2 (stereo not given)	-1.05
CN(C)C(=O)Cc1ccccc1NCc1nc(Cc2ccccc2)no1	1.9
Cc1csc(CNC(=O)N(C)Cc2ccc([S+](C)[O-])cc2)n1 (stereo not given)	4.53
Cc1cnn(Cc2ccc(NC(=O)N3CCCC3)cc2)c1	1.18
Cc1cccnc1CNc1ccc(C(=O)N2CCc3ccccc32)cn1	-0.608
Cc1nnc(SCc2cccc(F)c2)n1CC(N)=O	-6.58
Cc1cc(C2CCCN(C(=O)c3ccc(OCC4CC4)nc3)C2)n[nH]1 (stereo not given)	-12.9
O=C(NCc1ccc(CN2CCCC2)cc1)NCc1ccon1	-0.145
COc1ccc(CCNC(=O)C(C)Nc2cccc(C)c2C)cc1 (stereo not given)	-5.91
Cc1cc(F)cc2c(N3CCC(S(N)(=O)=O)CC3)c(C#N)cnc12	0.79
COCc1nccc(C2CCCN(Cc3cccc(F)c3)C2)n1 (stereo not given)	0.769
CCN(CC)CCSc1ncnc2[nH]ncc12	-4.44
CC(C)COc1cncc(NCC(O)c2ccco2)n1 (stereo not given)	-2.85
CC(C)C(=O)N1CCCC1C(=O)Nc1cc(C(F)(F)F)ccc1F (stereo not given)	-0.359
COCCNC(=O)c1ccoc1CN1c2ccccc2CC1C (stereo not given)	5.41
Cc1cn(-c2ccccc2)nc1NS(=O)(=O)c1ccc(C(=O)O)cc1	-5.51
COc1c(C2CCCN2C(=O)c2cccn2C)c(C)nn1C (stereo not given)	-1.88
CCN1CCN(c2ccc(NC(C)c3nc(C(C)C)no3)c(C)c2)CC1 (stereo not given)	-10

Structure (SMILES)	cytotoxicity at 10 µM [%]
Cc1nn(C)c(Cl)c1CNCCOc1ccc2c(c1)OCO2	1.52
CC(C)(C)OC(=O)N1CCC[C@H](NCC2CCOCC2)C1	-0.678
NS(=O)(=O)CC1CCN(c2ncccc2C(F)(F)F)CC1	-3.16
CN1CCN(S(C)(=O)=O)c2cc(F)ccc21	-1.15
O=S(=O)(N1CCCCCC1)N1CCc2sccc2C1	-5.6
N#Cc1nccnc1N1CCC(COCc2ccccc2)C1 (stereo not given)	7.78
Cc1ccccc1C1(CN)CCOCC1	7.93
Cc1cnn(CC2CCCCN2C(=O)c2sccc2C#N)c1 (stereo not given)	0.185
NC(=O)NC(CC(=O)NCCc1cccc(F)c1)c1ccccc1 (stereo not given)	-0.862
O=C(NCC1(c2ccc(F)cc2)CCC1)N1CCC2(C1)OCCO2	2.58
Cc1cc(CNC2(c3ccccc3)CCCCC2)no1	2.94
CCOc1ccc(NC(C)c2nnnn2-c2ccccc2)cc1CO (stereo not given)	-5
CC(C)(C)c1nc(CNC2CCN(S(C)(=O)=O)CC2)cs1	-2.34
O=C(CCCNC(=O)Nc1ccc(F)cc1)Nc1cn[nH]c1	9.37
Cc1cc(=O)n2nc(Oc3cc(Cl)cc(Cl)c3)sc2n1	16.8
CC(CNC(=O)c1cnc[nH]1)Oc1ccc(Cl)cc1 (stereo not given)	-7.09
COc1ccc(Cc2nnc3n2N=C(C(C)(C)C)CS3)cc1	10.7
COC(=O)c1ccc(C(=O)NS(=O)(=O)c2cncc(Br)c2)cc1	9.95
CC(C)C(NC(=O)NCC1(CO)CC1)c1nnc2n1CCC2 (stereo not given)	-6.11
CCS(=O)(=O)N1Cc2nccn2CC(Cn2cncn2)C1 (stereo not given)	7.21
CN(C)CCNCC1COCc2c(-c3ccnn3C)nnn2C1 (stereo not given)	-99.9
O=C(CC1CC1)N1Cc2nccn2CC(CN2CCCC2)C1 (stereo not given)	-67.7

Structure (SMILES)	cytotoxicity at 10 µM [%]
Cc1nc2c(c(NC3CC3)n1)CCN(C(=O)C(C)(C)O)CC2	4.24
Cc1nc(CN(C)C(=O)C2CCC(=O)N(CCN(C)C)C2)cs1 (stereo not given)	8.08
CCN1CCCC1Cn1ccc2ccc(C(=O)OC)cc2c1=O (stereo not given)	-7.86
CCC1(CO)CCCN(C(=O)c2cc(COc3cccc(F)c3)[nH]n2)C1 (stereo not given)	5.31
Cc1nc[nH]c1CN1CCCC12CCN(c1ccccn1)CC2	4.55
Cc1c[nH]c(CN(C)C(=O)CCn2cnc3ccccc32)n1	9.67
Cc1cc(C)c(C(=O)NC2CCCc3nc(N(C)C)ncc32)cc1C (stereo not given)	-1.25
Cn1c(N2CCOCC2)nc2cc(C(=O)NCC(F)(F)F)ccc21	1.85
CCCc1noc(C2CC(=O)N(CCN(C)C)C2)n1 (stereo not given)	5.48
CC(C)N1CC2(CCC1=O)CCN(c1ccnc3ccccc13)CC2	3.2
CN(CCc1ccccn1)[C@@H]1CCN(c2cccc(C#N)n2)C[C@H]1O	-13.9
CC(CCc1ccccc1)NC(=O)CN1CCOCC1 (stereo not given)	4.17
CSc1ccc2cc(CN(C)CCc3cn[nH]c3)c(=O)[nH]c2c1	-7.23
NC(=O)c1csc(N2C[C@@H](CN3CCOCC3)[C@@H](CO)C2)n1	2.97
CC(C)(C)c1nc(CN2CCN(C(=O)c3cnccn3)CC2)cs1	-5.92
O=C(c1cccnc1O)N1CCN(CCc2cccs2)CC1	-8.86
Cc1cc(CN2CCCCC2Cn2cncn2)no1 (stereo not given)	-8.89
CCCn1nc2c(cc1=O)CN(Cc1nc(-c3ccco3)no1)CC2	-7.69
COc1ccc(-n2ccc(C(=O)N3CCN(C)CC3C)n2)cc1 (stereo not given)	-11.2
CC(=O)N1CCCN(C(=O)NCc2cc[nH]n2)CC1	-6.44
CCN(CC1CCOC1)C(=O)Nc1ccc(-n2cncn2)nc1 (stereo not given)	-6.92
COc1cc(C)nc(N2CCN(C(=O)COCC(F)(F)F)CC2)n1	-9.62

Structure (SMILES)	cytotoxicity at 10 µM [%]
Cc1cc(C)n(CC(=O)N2CCC(NS(C)(=O)=O)CC2)n1	3.18
COc1cc(CNC(=O)Nc2cc(C(F)(F)F)c[nH]c2=O)ccn1	1.53
COc1cc(CNc2cnn(C)c2)cc2c1OCCO2	-10.8
Cc1cc(CN2CCN(C(=O)NC(C)c3cccnc3)CC2)on1 (stereo not given)	-7.93
Cc1cc(C)n(CC2CCCN2C(=O)CCc2cscn2)n1 (stereo not given)	-10.4
O=C1CC(N(C(=O)c2ccc3[nH]c4c(c3c2)CCCC4)C2CC2)C(=O)N1 (stereo not given)	-3.79
Cc1cc(C(=O)N2CCCC(c3noc(C)n3)C2)[nH]n1 (stereo not given)	-6.67
CC(C)(C)c1cn2nc(N3CCOC(Cn4cncn4)C3)sc2n1 (stereo not given)	-2.63
COc1ccc(CN2C[C@@H]3COC[C@]3(CN(C)C)C2)cc1	-1.75
O=C([C@H]1CC[C@@H]2[C@@H](CCN2C2CCCCC2)O1)N1CCOCC1	7.19
Cc1cnc(CN(C)C2CCN(CC(=O)Nc3nncs3)C2)o1 (stereo not given)	1.76
O=S(=O)(C1CC1)N1CCC2(CC1)CN(Cc1ccccn1)CCO2	-0.358
O=C(NC[C@]12COC[C@H]1CN(Cc1cccs1)C2)c1ccsc1	-0.629
Cc1cccc(CN2CCC3(CC2)CC(c2cccnc2)C(=O)N3C)n1 (stereo not given)	7.53
CS(=O)(=O)c1cncnc1C1CCCNC1 (stereo not given)	-8.33
COc1cc(N2C[C@H]3CCC[C@@H](CN(C)C4CC4)[C@H]3C2)ncn1	-73
CNC(=O)[C@H]1C[C@@H]2CN(C(=O)c3ccncc3)C[C@@H]2N1S(C)(=O)=O	-5.98
Cn1cccc1C(=O)NCc1cnc2n1CCN(CC1CCOCC1)C2	-105
COc1cccc(CNC(C)Cn2cccn2)c1OC (stereo not given)	-4.84
Cc1cccc(CN2CCC3(CCN(c4ccccn4)C3)C2=O)c1 (stereo not given)	9.3
CN(C)CCO[C@@H]1CC[C@H]2[C@H]1OCCN2C(=O)c1ccnnc1	-2.1
CC(C)CC(=O)N1CC[C@@H]2[C@H](CC1)N(Cc1cccnc1)CCS2(=O)=O	0.238
